Screening data as filed in PubChem.
Only a selection was taken, and hits are over-represented in it overall.
Apaf1 activ = human Apaf-1 activation. O14727. Apaf-1 apoptosome caspase-3 activation, DEVD-Rh110 fluorescence; stronger effect = lower value. activity change, negative = activation, % at 20 µM. 330,000 tested, 0.31% active. AID 489031;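 active = activity change at or below -40% at 20 µM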
Target sequence (O14727 whole entry, looked up): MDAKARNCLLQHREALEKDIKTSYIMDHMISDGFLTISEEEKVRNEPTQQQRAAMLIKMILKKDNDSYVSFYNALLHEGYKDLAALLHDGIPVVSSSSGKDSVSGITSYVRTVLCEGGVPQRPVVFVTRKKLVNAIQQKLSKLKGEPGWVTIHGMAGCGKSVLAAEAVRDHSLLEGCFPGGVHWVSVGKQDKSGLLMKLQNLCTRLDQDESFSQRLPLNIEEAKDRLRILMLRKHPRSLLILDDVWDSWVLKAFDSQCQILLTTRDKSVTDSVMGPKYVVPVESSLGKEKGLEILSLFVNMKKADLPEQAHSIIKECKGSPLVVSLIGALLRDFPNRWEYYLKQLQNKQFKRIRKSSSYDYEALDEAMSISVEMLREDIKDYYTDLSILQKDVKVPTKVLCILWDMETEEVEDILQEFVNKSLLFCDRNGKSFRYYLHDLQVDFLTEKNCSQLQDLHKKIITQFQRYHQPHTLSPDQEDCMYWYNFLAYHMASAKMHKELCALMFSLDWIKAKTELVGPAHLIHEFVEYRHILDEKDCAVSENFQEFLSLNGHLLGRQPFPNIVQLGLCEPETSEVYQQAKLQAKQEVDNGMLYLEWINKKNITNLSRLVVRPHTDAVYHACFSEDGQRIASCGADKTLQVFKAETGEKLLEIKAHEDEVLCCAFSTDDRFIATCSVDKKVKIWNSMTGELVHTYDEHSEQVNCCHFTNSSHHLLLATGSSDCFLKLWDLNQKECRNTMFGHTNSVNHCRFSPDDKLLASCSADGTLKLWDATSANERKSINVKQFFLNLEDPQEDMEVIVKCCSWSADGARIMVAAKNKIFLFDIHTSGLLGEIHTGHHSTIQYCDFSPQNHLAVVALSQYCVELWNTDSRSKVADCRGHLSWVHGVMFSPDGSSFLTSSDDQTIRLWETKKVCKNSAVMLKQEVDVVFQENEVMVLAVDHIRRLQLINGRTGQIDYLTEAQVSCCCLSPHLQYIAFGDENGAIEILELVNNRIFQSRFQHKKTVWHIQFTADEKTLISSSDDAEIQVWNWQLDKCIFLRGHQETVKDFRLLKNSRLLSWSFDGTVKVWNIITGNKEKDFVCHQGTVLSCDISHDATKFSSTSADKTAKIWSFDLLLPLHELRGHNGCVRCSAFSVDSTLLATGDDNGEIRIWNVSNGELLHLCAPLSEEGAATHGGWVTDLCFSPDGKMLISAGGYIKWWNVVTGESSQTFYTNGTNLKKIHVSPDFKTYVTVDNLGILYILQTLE
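Material: biochemical Apaf-1 apoptosome reconstitution; Medium: 20 mM HEPES buffer, pH 7.5, containing CHAPS and BSA; Reagent: dATP, cytochrome c, and (Z-DEVD)2-Rh110 caspase-3 substrate; Times: 30 min preincubation, 50 min reaction, room temperature; Signal: Rh110 fluorescence, excitation 480 nm, emission 540 nm; Measure: Caspase-3 activity via Apaf-1.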
Rh110 act interf = counter-screen for Apaf-1 activators: fluorescence interference; shares compounds with Apaf1 activ; Rh110 fluorescence interference, quenched caspase reaction, Ex480/Em540; fluorescence interference (activity change), % at 20 µM, hits read low; 980 tested, under 10 active; AID 504616;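 active = mean activity change at or below -40% when tested at 20 µM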
Apaf-1 act conf2 = confirmation of human Apaf-1 activators | activity change, negative = activation, % at 20 µM | 980 tested, 5% active | reconstituted apoptosome caspase-3 activity, DEVD-Rh110 fluorescence; stronger effect = lower value | AID 504617 | shares compounds with Apaf1 activ;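 active = mean activity change at or below -40%, meaning activation of 40% or more, at 20 µM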
Fluor interf act = shows fluorescence interference in the Apaf-1 activator assay format. shares compounds with Apaf1 activ. fluorescence interference counterscreen. EC50, µM. 55 tested, under 10 active. AID 588592; call rule not given here
Large screens that a line does not name were inactive (follow-up assays come after a bar, where shown).

COc1cccc(-c2cc(C(F)(F)F)n3nc(N)nc3n2)c1	Apaf1 activ -44 | Rh110 act interf inactive | Apaf-1 act conf2 inactive
NC(=O)c1c(NC(=O)CCCn2cnc([N+](=O)[O-])n2)sc2c1CCCC2	Apaf1 activ -90.3 | Rh110 act interf inactive | Apaf-1 act conf2 inactive
Cc1sc2ncn(CC(=O)NCCCC(=O)N3CCN(c4ccccc4)CC3)c(=O)c2c1C	Apaf1 activ -313 | Rh110 act interf inactive | Apaf-1 act conf2 inactive
Cc1cccc(OCC(O)Cn2c(=N)n(Cc3ccccc3)c3ccccc32)c1 (stereo not drawn)	none
O=C(Nc1cccc(CCc2ccccn2)c1)c1cc(F)c(F)cc1Cl	Apaf1 activ -109 | Rh110 act interf inactive | Apaf-1 act conf2 inactive
CCOc1cc(C(c2c(C)[nH][nH]c2=O)c2c(C)[nH][nH]c2=O)ccc1OS(=O)(=O)c1ccc(C)cc1	none
COc1ccc(CN2C(=O)c3cccnc3C2=O)cc1S(=O)(=O)N1CCOc2ccccc21	Apaf1 activ -52 | Rh110 act interf inactive | Apaf-1 act conf2 inactive
CCCCCN=C(N)N/N=C/c1c[nH]c2ccc(OC)cc12	none
CCOC(=O)N1CCN(c2ccc([N+](=O)[O-])cc2)CC1	Apaf1 activ -142 | Rh110 act interf inactive | Apaf-1 act conf2 inactive
COC/C=C/C1=CC2=CC(=O)C(C)(OC(=O)c3cnc4ccccc4n3)C(=O)C2=CN1CC(C)C (stereo not drawn)	none
CC(=O)c1ccc(-n2ccc(=O)cc2)cc1	Apaf1 activ -494 | Rh110 act interf inactive | Apaf-1 act conf2 inactive
CCN1CCN(Cc2ccc(NC(=O)c3cc(NC(=O)C(=O)c4c[nH]c5ccccc45)cc(OC)c3)cc2C(F)(F)F)CC1	none
O=C(Cc1cc(=O)[nH][nH]1)N/N=C/c1ccccc1Cl	none
COc1cc([N+](=O)[O-])ccc1NC(=O)CN1CCc2cc(OC)c(OC)cc2C1	none
CC(C)NC(=O)C1CCN(S(=O)(=O)c2ccc(N3CCCC3=O)cc2)CC1	Apaf1 activ -332 | Rh110 act interf inactive | Apaf-1 act conf2 inactive
N#Cc1c(N(CCO)CCO)nc(N)c2c(N)nc3c(c12)CC(=O)N3Cc1cccs1	none
Nc1ccc2ncccc2c1	none
N#CCCn1[nH]c(-c2ccccc2)cc1=O	none
COc1ccc(OC)c(-c2nn(-c3ccccc3)cc2C(=O)NCC(c2ccco2)N2CCCC2)c1 (stereo not drawn)	Apaf1 activ -117 | Rh110 act interf inactive | Apaf-1 act conf2 inactive
O=C(O)c1ccc(S(=O)(=O)/N=C2\C=C(Nc3ccccc3F)C(=O)c3ccccc32)cc1	none
COc1ccc(CN2C(=O)Cc3c2nc(N)c2c(N)nc(N4CCCCC4)c(C#N)c32)cc1	none
CN(C)CCC(c1ccc(Cl)cc1)c1ccccn1 (stereo not drawn)	none
CSc1ccc(CCNC(=O)c2cc(-c3ccccc3)c(N3CCOCC3)s2)cc1	Apaf1 activ -370 | Rh110 act interf inactive | Apaf-1 act conf2 inactive
N#C/C(=C\c1ccc(OCc2ccc(Cl)cc2)cc1)C(=O)Nc1cccc(C(=O)O)c1	Apaf1 activ -202 | Rh110 act interf inactive | Apaf-1 act conf2 -71 | Fluor interf act inactive
CCOC(=O)N1CCC(N2Cc3cccc(C(=O)Nc4ccccc4OC)c3C2=O)CC1	Apaf1 activ -44 | Rh110 act interf inactive | Apaf-1 act conf2 inactive
Cc1nn(Cc2c(F)c(F)c(F)c(F)c2F)c(C)c1NC(=O)c1ccc(COc2ccc(Cl)cc2Cl)o1	none
COc1ccc(C(CNC(=O)c2cc3c(s2)CCC(C)C3)N2CCCC2)cc1 (stereo not drawn)	none
CC(=O)[C@]1(O)Cc2c(O)c3c(c(O)c2[C@@H](O[C@H]2C[C@H](N)[C@H](O)[C@H](C)O2)C1)C(=O)c1ccccc1C3=O	none
CC(C)c1ccc(/C=N/NC(=O)c2ccccc2Cl)cc1	Apaf1 activ -194 | Rh110 act interf inactive | Apaf-1 act conf2 inactive
Cc1cc(C)c(S(=O)(=O)NCc2ccc3c(c2)cc(C)n3C)c(C)c1	none
Cc1ccc(S(=O)(=O)NC(=O)Nc2ccccc2)cc1	Apaf1 activ -529 | Rh110 act interf inactive | Apaf-1 act conf2 inactive
S=C(Nc1ccc2[nH]ccc2c1)NC1CCCCC1	Apaf1 activ -86 | Rh110 act interf inactive | Apaf-1 act conf2 inactive
Oc1ccc(NCc2ccccc2OCc2ccccc2)cc1	none
CN[C@H]1CC[C@@H](c2ccc(Cl)c(Cl)c2)c2ccccc21	none
COCCNC(=O)c1c(N)n(CCC2=CCCCC2)c2nc3ccccc3nc12	none
CCOC(=O)C1=C(c2ccccc2)NC(N)=NC1c1ccc(OCc2ccc(Cl)cc2)c(OC)c1 (stereo not drawn)	none
c1ccc(-c2noc(CN3CCN(c4cnccn4)CC3)n2)cc1	Apaf1 activ -92 | Rh110 act interf inactive | Apaf-1 act conf2 inactive
CN(Cc1ccccc1)c1oc(-c2ccco2)nc1C#N	none
COc1ccc(CC(=O)NNS(=O)(=O)c2ccc([N+](=O)[O-])cc2)cc1OC	Apaf1 activ -479 | Rh110 act interf inactive | Apaf-1 act conf2 inactive
CN(C)CCN(C(=O)c1ccc2c(c1)CCCC2)c1nc2cc3c(cc2s1)OCCO3	none
FC(F)(F)c1cc(CCN2CCNC[C@@H]2CC2CCCCC2)cc(C(F)(F)F)c1	none
COc1ccc(/C=C2/C(=O)N(c3ccccc3)N=C2C)cc1Br	none
N#Cc1c(N)n(CCNC(=O)c2cccs2)c2nc3ccccc3nc12	none
CCN(CC)S(=O)(=O)c1ccc(Cl)c(NC(=O)c2ccc(C#N)cc2)c1	Apaf1 activ -270 | Rh110 act interf inactive | Apaf-1 act conf2 inactive
O=C(Nc1ccncc1NC(=O)c1cccc([N+](=O)[O-])c1)c1cccc([N+](=O)[O-])c1	Apaf1 activ -40 | Rh110 act interf inactive | Apaf-1 act conf2 inactive
C=CCn1c(N)c(C(=O)Nc2ccccc2)c2nc3ccccc3nc21	none
CCC(=O)N(CCc1ccccc1C)Cc1cc2cc3c(cc2[nH]c1=O)OCO3	none
COc1ccc(C(CNC(=O)c2cccc(NS(=O)(=O)c3ccc(C)c(F)c3)c2)N(C)C)cc1 (stereo not drawn)	none
Cc1ccc(SCC(=O)OCC(=O)NCCNC(=O)COC(=O)CSc2ccc(C)c(C)c2)cc1C	none
Oc1c(Cl)cc(Cl)c2c1NCCC2	none
Cc1ccccc1Nc1cc2ccccc2c(=O)[nH]1	none
COc1ccc(C(CCN2CCOCC2)c2c(OC)cc(OC)c3c(-c4ccccc4)cc(=O)oc23)cc1 (stereo not drawn)	none
CCOC(=O)c1c(C)c(C(=O)NCC2CCCO2)c(C)n1C (stereo not drawn)	Apaf1 activ -59 | Rh110 act interf inactive | Apaf-1 act conf2 inactive
CN(CC(=O)Nc1ccc2c(c1)OCCO2)S(=O)(=O)c1cccc2cccnc12	Apaf1 activ -115 | Rh110 act interf inactive | Apaf-1 act conf2 inactive
CCN(CC)c1ccc(N=Cc2ccc([N+](=O)[O-])o2)cc1	none
CCCCNc1c(-c2ccc(SC3CCCCC3)cc2)nc2cnccn12	none
